According to ChEMBL document CHEMBL1156296, “Development of novel, highly potent inhibitors of V-RAF murine sarcoma viral oncogene homologue B1 (BRAF): increasing cellular potency through optimization of a distal heteroaromatic group” (J Med Chem, 2010):

Columns and labels:
[1] = Growth inhibition of human WM266.4 cells expressing BRAF V600E mutant after 5 days by SRB assay; format: functional; settings: WM 266-4, 120 h
[2] = target: T1, Serine/threonine-protein kinase B-raf (Homo sapiens, UniProt P15056, V600E); assay: Inhibition of human BRAF V600E mutant expressed in baculovirus system
Method in brief: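 Isolated purified V600E BRAF kinase with a 45 min incubation. Enzyme inhibition measured and IC50 derived. Run in triplicate, with one compound measured once.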

[3] = Oral bioavailability in BALB/cAnNCrl mouse at 10 mg/kg; format: ADME, organism-based; settings: in vivo
Method in brief: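 Female BALB/cAnNCrl mice, at least 6 weeks old. The oral arm was gavage at 10 mL/kg in DMSO/water 1:19. The iv arm was 2 mg/kg (~4 μmol/kg) at 10 mL/kg in DMSO/Tween-20/water 10:1:89, sampled at seven or eight points from 5 min to 18 or 24 h. Three mice per time point, terminal cardiac blood, plasma.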

[4] = Tmax in BALB/cAnNCrl mouse at 10 mg/kg, po; format: ADME, organism-based; design: dose 10 mg/kg, route oral; settings: in vivo
Method in brief: (§1)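 Female BALB/cAnNCrl mice, at least 6 weeks old, dosed once by oral gavage at 10 mL/kg in DMSO/water 1:19 v/v. Blood was taken at six or eight time points from 15 min to 18 or 24 h, three mice per time point, by terminal cardiac puncture under halothane or isoflurane into heparinized syringes. Plasma was snap frozen and stored at -70 °C.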

[5] = Half life in BALB/cAnNCrl mouse at 10 mg/kg, po; format: ADME, organism-based; design: dose 10 mg/kg, route oral; settings: in vivo; method in brief: as §1
[6] = target: T1, Serine/threonine-protein kinase B-raf; assay: Inhibition of BRAF V600E mutant ERK phosphorylation in human WM266.4 cells; format: cell-based
Method in brief: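 WM266.4 melanoma cells, which carry mutant V600E BRAF, exposed to inhibitor for 6 h. ERK phosphorylation (pERK) measured and IC50 derived. Run in triplicate, with a few compounds measured once.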

[7] = Cmax in BALB/cAnNCrl mouse at 10 mg/kg, po; format: ADME, organism-based; design: dose 10 mg/kg, route oral; settings: in vivo; method in brief: as §1

T1 sequence (P15056 2-766 V600E limits assumed): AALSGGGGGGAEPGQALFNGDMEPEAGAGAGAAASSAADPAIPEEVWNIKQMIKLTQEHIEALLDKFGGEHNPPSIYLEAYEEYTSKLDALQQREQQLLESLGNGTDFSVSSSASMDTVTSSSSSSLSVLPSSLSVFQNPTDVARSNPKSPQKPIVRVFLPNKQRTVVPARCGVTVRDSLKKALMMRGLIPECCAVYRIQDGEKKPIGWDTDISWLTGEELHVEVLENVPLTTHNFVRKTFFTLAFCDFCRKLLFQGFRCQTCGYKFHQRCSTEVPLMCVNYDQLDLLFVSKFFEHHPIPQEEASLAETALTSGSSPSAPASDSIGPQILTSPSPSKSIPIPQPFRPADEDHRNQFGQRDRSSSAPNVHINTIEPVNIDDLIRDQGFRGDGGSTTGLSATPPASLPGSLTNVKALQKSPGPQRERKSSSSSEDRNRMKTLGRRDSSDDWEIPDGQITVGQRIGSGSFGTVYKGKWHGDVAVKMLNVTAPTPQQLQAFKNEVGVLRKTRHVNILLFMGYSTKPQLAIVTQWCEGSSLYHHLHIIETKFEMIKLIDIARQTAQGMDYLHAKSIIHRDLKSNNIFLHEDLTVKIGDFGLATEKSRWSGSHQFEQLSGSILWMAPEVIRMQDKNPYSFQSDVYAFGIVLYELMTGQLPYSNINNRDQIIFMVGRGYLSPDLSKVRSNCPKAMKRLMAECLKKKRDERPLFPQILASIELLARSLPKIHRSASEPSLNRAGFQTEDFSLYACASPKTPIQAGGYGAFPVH

SMILES | GI50 [1] [µM] | IC50 [2] [µM] | bioavailability [3] [%] | Tmax [4] [h] | half-life [5] [h] | IC50 [6] [µM] | Cmax [7] [µM]
Cc1ccc(-n2nc(C(C)(C)C)cc2NC(=O)Nc2ccc(Oc3ccnc4c3[nH]c(=O)n4C)cc2)cc1 | 0.027 | 1.19 | 30 | 1 | 3.4 | 0.054 | 22.7
Cc1ccc(-n2nc(C(C)(C)C)cc2NC(=O)Nc2ccc(Oc3ccnc4c3n(C)c(=O)n4C)cc2)cc1 | 0.21 | 1.8 |  |  |  | 0.19 | 
Cn1nc(C(C)(C)C)cc1NC(=O)Nc1ccc(Oc2ccnc3[nH]c(=O)[nH]c23)c2ccccc12 | 0.67 | 0.011 |  |  |  | 2.3 | 
Cc1ccc(-n2nc(C(C)(C)C)cc2NC(=O)Nc2ccc(Oc3ccnc4c3[nH]c(=O)n4C)cc2F)cn1 | 0.24 | 0.53 | 17 | 0.25 | 12.6 | 0.062 | 18
Cn1c(=O)n(C)c2c(Oc3ccc(NC(=O)Nc4cc(C(C)(C)C)nn4-c4ccccc4)c(F)c3)ccnc21 | 0.033 | 1.09 | 59 | 0.5 | 2.1 | 0.122 | 4.44
CC(C)(C)c1cc(NC(=O)Nc2ccc(Oc3ccnc4[nH]c(=O)[nH]c34)cc2)n(-c2ccc(Cl)cc2)n1 | 0.53 | 0.14 |  |  |  | 0.35 | 
Cc1cc(NC(=O)Nc2ccc(Oc3ccnc4[nH]c(=O)[nH]c34)cc2)n(-c2ccc(Cl)cc2)n1 | 21 | 0.29 |  |  |  | 70 | 
CC(C)c1cc(NC(=O)Nc2ccc(Oc3ccnc4[nH]c(=O)[nH]c34)cc2)n(-c2ccccc2)n1 | 1.17 | 0.042 |  |  |  | 1.97 | 
Cc1ccc(-n2nc(C(C)(C)C)cc2NC(=O)Nc2ccc(Oc3ccnc4c3n(C)c(=O)n4C)cc2F)cc1 | 0.32 | 1.13 | 31 | 0.5 | 9.4 | 0.052 | 8.12
CSc1cc(Oc2ccnc3[nH]c(=O)[nH]c23)ccc1NC(=O)Nc1cc(C(C)(C)C)nn1-c1ccc(C)cc1 | 0.016 | 0.076 |  |  |  | 0.056 | 
Cn1nc(C(C)(C)C)cc1NC(=O)Nc1ccc(Oc2ccnc3c2[nH]c(=O)n3C)cc1 | 1.92 | 0.258 |  |  |  | 2.9 | 
Cn1c(=O)[nH]c2c(Oc3ccc(NC(=O)Nc4cc(C(C)(C)C)nn4-c4ccccc4)cc3)ccnc21 | 0.061 | 0.88 |  |  |  | 0.13 | 
Cc1ccc(-n2nc(C(F)(F)F)cc2NC(=O)Nc2ccc(Oc3ccnc4[nH]c(=O)n(C)c34)cc2)cc1 | 1.89 | 0.176 |  |  |  | 3.2 | 
Cn1c(=O)[nH]c2nccc(Oc3ccc(NC(=O)Nc4cc(C5CC5)nn4-c4ccccc4)cc3)c21 | 3.7 | 0.143 |  |  |  | 18.2 | 
Cn1c(=O)[nH]c2nccc(Oc3ccc(NC(=O)Nc4cc(C(C)(C)C)nn4-c4ccccc4)cc3)c21 | 0.145 | 0.215 |  |  |  | 0.164 | 
Cn1nc(C(C)(C)C)cc1NC(=O)Nc1ccc(Oc2ccnc3[nH]c(=O)n(C)c23)cc1 | 4.2 | 0.084 |  |  |  | 14.1 | 
Cn1c(=O)[nH]c2nccc(Oc3ccc(NC(=O)Nc4cc(C(C)(C)C)nn4-c4ccc(F)cc4)cc3)c21 | 0.497 | 0.135 |  |  |  | 1.36 | 
CC(C)(C)c1cc(NC(=O)Nc2ccc(Oc3ccnc4[nH]c(=O)[nH]c34)c3ccccc23)n(-c2ccccc2)n1 | 0.034 | 0.51 |  |  |  | 0.035 | 
Cn1nc(C(C)(C)C)cc1NC(=O)Nc1ccc(Oc2ccnc3[nH]c(=O)n(C)c23)c2ccccc12 | 0.161 | 0.099 |  |  |  | 0.383 | 
